Results as given in ChEMBL document CHEMBL1127411, “Chemical and biological evaluation of hydrolysis products of cyclophosphamide” (J Med Chem, 1994).
The source made the active and inactive calls. The calls are words filed in the database; no cut-off is given here.

Columns and labels:
[1] = The half life at a physiological pH
[2] = The half life at a pH 1.2; conditions: buffer
[3] = Lethal dose was evaluated after single intraperitoneal injection in mice; assay type: toxicity, organism-based; conditions: mouse, in vivo, ip
Summary of the method: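 Male CD2F1 mice, 6–8 weeks old, two per dose group, single ip injection. Observed 28 days for lethality and clinical signs of toxicity; approximate LD₅₀ estimated from deaths.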

[4] = Antitumor efficacy evaluated after fractionated dose of 4*100 mg/kg; NE = No effect; assay type: functional, organism-based
Summary of the method: (§1)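 Male CD2F1 mice, six per group, inoculated ip with 10⁶ freshly harvested P388 cells in 0.2 mL phosphate-buffered saline. Test substance given ip either once on day 1 or daily on days 1–4; controls received solvent. Median survival time recorded per group; increase of life span expressed as percentage of control.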

[5] = Antitumor efficacy evaluated after single dose of 316 mg/kg; NE = No effect; assay type: functional, organism-based; set-up: dose 316 mg/kg; summary of the method: as §1
[6] = Antitumor efficacy evaluated after single intraperitoneal dose of 215 mg/kg; NE = No effect; assay type: functional, organism-based; set-up: dose 215 mg/kg; summary of the method: as §1
[7] = Antitumor efficacy evaluated after single intraperitoneal dose of 68.1 mg/kg on consecutive days; NE = No effect; assay type: functional, organism-based; set-up: dose 68.1 mg/kg; summary of the method: as §1

With `O=P1(N(CCCl)CCCl)NCCCO1` (stereo not given) [CYCLOPHOSPHAMIDE ANHYDROUS] the half-life [1] was 158 h, the half-life [2] was 33.6 h and the LD50 [3] was 620 mg/kg.
For `O=P1(O)OCCCNCCN1CCCl`, the LD50 [3] was 1000 mg/kg, the Efficacy [4] was “inactive” and the Efficacy [5] was “inactive”.
With `O=P(O)(O)OCCCNCCNCCCl` the LD50 [3] was 700 mg/kg, the Efficacy [6] was “inactive” and the Efficacy [7] was “inactive”.
`NCCCOP(=O)(O)O` gave an LD50 [3] of 1000 mg/kg.
